Here are results for 97 compounds from ChEMBL document CHEMBL4513216, “Probing the Open Global Health Chemical Diversity Library for Multistage-Active Starting Points for Next-Generation Antimalarials” (ACS Infect Dis, 2020).

The nature of the series: Toxicity liver stage against HepG2, at 10uM. It counts as cell-based. Also on record: test concentration 10 uM, cell line HepG2-A16-CD81EGFP. The settings on record: human, HepG2-A16-CD81EGFP cells; read-out: INHIBITION
The essentials:
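Uninfected HepG2-A16-CD81EGFP cells, 3 × 10^3 per well, 1536-well, plated on prespotted compound at 10 μM final, parasite-free screening media added to match infected plates; puromycin 10 μM positive, DMSO 0.5% negative; run in parallel with 48 h PbLuc assay at 37 °C, 5% CO2; viability by CellTiter-Glo luminescence, normalized to controls.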
With `CO[C@H]1COCCN(C(=O)c2ccc(C(F)(F)F)cc2)C1`, the cytotoxicity at 10 µM was 4.94%.
Take `Cc1nccn1-c1ccc(=O)n(CCNC(=O)c2cccs2)n1`: the cytotoxicity at 10 µM is -5.51%.
`COCCN1CCN(c2ccc3ccc(C(=O)NC4CC4)cn23)CC1`: the cytotoxicity at 10 µM is -4.37%.
Turning to `CCS(=O)(=O)N1CCOC2(COCCN(C(C)=O)C2)C1` (configuration not stated), the cytotoxicity at 10 µM came to 15.7%.
In the case of `Cc1nnc([C@@H]2C[C@H]3CN(C(=O)c4sccc4C)C[C@H]3O2)[nH]1`, the cytotoxicity at 10 µM turned out to be 16%.
With `COCCCN1CCCCC12CC(=O)N(Cc1ccccn1)C2` (configuration not stated) the figure was 1.95%.
`CCOC(=O)c1cnn(-c2cc(Oc3cc(C)ccc3C)ncn2)c1N`: the cytotoxicity at 10 µM stood at 11.3%.
Take `Cc1cnc(N2C(=O)CSC2c2ccccc2)s1` (configuration not stated): the cytotoxicity at 10 µM was -1.14%.
`O=C1CC(c2ccsc2)c2c(n(C3CCOCC3)[nH]c2=O)N1` (configuration not stated): the cytotoxicity at 10 µM worked out at 0.847%.
With `CCc1nc(Nc2ccc(C(=O)NC)cc2)c2c(n1)c(C)nn2CC` the figure was 9.38%.
On to `c1cn(-c2nccnc2C2CCCN(C3CCOCC3)C2)cn1` (configuration not stated), for which the cytotoxicity at 10 µM is 4.19%.
As to `CN(CC1CCOCC1)C1CCCN(c2ccccn2)C1` (configuration not stated), the cytotoxicity at 10 µM is -0.48%.
`O=C(c1ccccc1F)N1CCOC(c2nc(-c3ncccn3)no2)C1` (configuration not stated): the cytotoxicity at 10 µM was -2.5%.
As to `O=C(NC[C@]1(O)CN(Cc2ccc(F)cc2)C[C@H]1O)c1ccccn1`, the cytotoxicity at 10 µM was -7.8%.
Turning to `CN(Cc1cnn(C)c1)CC(O)c1ccc2c(c1)OCCCO2` (configuration not stated), the cytotoxicity at 10 µM came to 2.85%.
The value for `CC(C)C(C(=O)N(C)C)c1cccc(Cl)c1` (configuration not stated) was 6.14%.
Turning to `CCCS(=O)(=O)CC(=O)NC(C)c1cccc(-n2cccn2)c1` (configuration not stated), the cytotoxicity at 10 µM was found to be 6%.
Take `Cc1ncc(C(=O)NCCNc2ncccn2)s1`: the cytotoxicity at 10 µM is 3.79%.
Turning to `Cc1noc(C(C)Nc2ccc3oc(C(C)C)nc3c2)n1` (configuration not stated), the cytotoxicity at 10 µM is -7.84%.
As to `Cc1nc(CN(C)S(=O)(=O)c2ccc(F)cc2Br)no1`, the cytotoxicity at 10 µM was -6.26%.
With `CCn1ccnc1CN1CCN(C(C)C(=O)NCc2ccco2)CC1` (configuration not stated) the figure was 7.79%.
For the compound `Cn1c(=O)n(C)c2cc(NS(=O)(=O)Cc3cccc(F)c3)ccc21`, the cytotoxicity at 10 µM came to 6.37%.
The value for `CCC(CO)NC(=O)Nc1ccc(OCC(F)(F)F)c(C)c1` (configuration not stated) was 10.9%; that for `CC(C)(C)c1cc(=O)[nH]c(C2(N)CCCC2)n1` was 8.79%; that for `Cc1cc(CNC2(CO)CCOCC2)ccc1Br` was 17.4%.
As to `c1cc(CCN2CCCC2CN2CCCCC2)ccn1` (configuration not stated), the cytotoxicity at 10 µM was found to be 0.295%.
On to `CC1CN(S(=O)(=O)c2ccc(F)cc2)c2cccnc2O1` (configuration not stated), for which the cytotoxicity at 10 µM is -0.781%.
With `CCc1cc(=O)[nH]c(-c2ccc(NCCc3ccc(O)cc3)nc2)n1` the figure was 61.1%; with `CCC(C)(CO)NC(=O)Nc1cc2c(cc1SC)OCCO2` (configuration not stated), -10.5%; with `CCOc1ccccc1N(C)C(=O)c1ccc(Cl)cn1`, 0.0381%.
The value for `O=C(NCC1(N2CCOCC2)CCSC1)Nc1ccccn1` (configuration not stated) was 8.64%.
The value for `CCOc1cc(C)ccc1NS(=O)(=O)c1cc(C)c(C(=O)O)s1` was -6.44%; that for `CCN(CC(C)C#N)C(=O)CSc1ccc(C(F)(F)F)cn1` (configuration not stated) was 9.81%; that for `Cc1cccc(S(=O)(=O)NC(=O)CCc2cscn2)c1` was 0.983%.
Take `CCc1ccc(C(=O)N(CC)Cc2ccoc2)cc1S(C)(=O)=O`: the cytotoxicity at 10 µM was -4.89%.
With `O=C(NCCNC(=O)C1CCCCC1)NCCn1cccc1` the figure was 2.89%; with `CCN(CC)CCNC(=O)c1ccc(Cl)c(NS(C)(=O)=O)c1`, 5.53%.
With `Cc1noc(OCCOc2ccc(C#N)cc2)n1` the figure was 0.00742%; with `Cn1ncnc1CNC1CCc2cc(Cl)ccc21` (configuration not stated), 9.57%; with `N#CCCN(Cc1cccnc1)C(=O)c1ccc(-n2cnnn2)cc1`, 4.59%.
Consider `CC(C)OC(=O)NCc1ccc(NCc2cnn(C(C)(C)C)c2)cc1`, for which the cytotoxicity at 10 µM was -0.741%.
With `CC1CCN(C(=O)NCC(=O)N(C)CC(F)(F)F)C1` (configuration not stated) the figure was 1.82%; with `CC(C)n1ncc2c1NC(=O)C(C#N)C21CCCCC1` (configuration not stated), -0.47%.
With `O=C(NC[C@H]1C[C@@H]2CN(C(=O)c3ccco3)C[C@@H]2O1)c1ccsc1` the figure was -90.8%; with `Cn1cc(CNC2CCc3c(ccc(=O)n3C)C2)cn1` (configuration not stated), -115%.
With `COc1nn(C)c2c1CCCN(C(=O)c1cnccn1)C2` the figure was -84.3%; with `CN(C)c1nccc(NCc2cc(-c3cccs3)n[nH]2)n1`, -5.03%; with `O=c1[nH]c(-c2ccncc2)ncc1-c1ccnc(NC2CC2)n1`, -11.7%.
Turning to `NS(=O)(=O)NCc1cc(-c2ccco2)n(CC(F)(F)F)n1`, the cytotoxicity at 10 µM was -4.41%.
As to `OCc1ccc(-c2nccn2CCc2nc3c(s2)CCCC3)o1`, the cytotoxicity at 10 µM was determined as 4.71%.
On to `CCCn1c(C)c(CC(=O)NC(C)CO)c2c1CC(C)(C)CC2=O` (configuration not stated), for which the cytotoxicity at 10 µM was -10.5%.
The value for `Cc1cc(-c2ccc(C(C)N3CCOCC3)cc2)cnc1N` (configuration not stated) was -2.36%; that for `CC(C)N1CC2(CCC1=O)CCN(C(=O)c1cc(F)ccc1Cl)CC2` was 0.247%.
Consider `CC(=O)N1C[C@H](NC(=O)c2ccnc(N)c2)[C@@H](C(C)C)C1`, for which the cytotoxicity at 10 µM was found to be 8.64%.
With `CN(C)C(C(=O)N1CCN(CC(F)(F)F)CC1)c1ccccc1F` (configuration not stated) the figure was -2.42%.
The value for `c1ccc(Cn2cccn2)c(CN2CCCCC2CCn2ccnc2)c1` (configuration not stated) was -12%.
On to `O=C(NCCCn1cnnc1)C1CCCN(C2CCCC2)C1` (configuration not stated), for which the cytotoxicity at 10 µM is -0.121%.
On to `OC1CCCOC12CCN(Cc1nnc(-c3cccnc3)o1)CC2` (configuration not stated), for which the cytotoxicity at 10 µM came to 4.49%.
With `CCOc1ccc(C(=O)N2CCCC(c3nccn3C)C2)cc1OCC` (configuration not stated) the figure was -6.77%; with `Cc1cc2[nH]c(CN3CCOC(C(F)(F)F)C3)cc(=O)n2n1` (configuration not stated), -21.2%.
With `CC(C1CCN(Cc2cnc(-c3cccs3)nc2)CC1)N(C)C` (configuration not stated) the figure was -11.3%.
For `CC(=O)C1(c2ccccc2)CCN(C(=O)c2ccn3nnnc3c2)CC1`, the cytotoxicity at 10 µM is -4.97%.
Consider `Cc1cc(C)n2nc(C(=O)N3CCCC4(CCOC4)C3)cc2n1` (configuration not stated), for which the cytotoxicity at 10 µM was 7.73%.
As to `Cc1cccnc1N1CCN(Cc2cc(O)c3cccc(F)c3n2)CC1`, the cytotoxicity at 10 µM is 2.2%.
Turning to `O=C(NCCOc1ccccc1)C1NCCc2[nH]cnc21` (configuration not stated), the cytotoxicity at 10 µM amounted to 8.01%.
On to `CC(C)(C)n1cc(C2=CCN(CCc3ccccn3)CC2)cn1`, for which the cytotoxicity at 10 µM was -0.505%.
With `CCn1cc(CNc2ccc3nccnc3c2)cn1`, the cytotoxicity at 10 µM amounted to 1.42%.
For `NCCn1cc(C(=O)N2CCCCCC2c2cccc(F)c2)nn1` (configuration not stated), the cytotoxicity at 10 µM came out at 8.48%.
With `O=C([C@@H](O)Cc1ccccc1)N1CCCn2cncc2C1`, the cytotoxicity at 10 µM was found to be 2.55%.
With `CN(Cc1noc(-c2ccccc2)n1)C(=O)CSc1nnc(N)s1` the figure was 0.712%; with `Cc1nnc(-c2cccc(N3CCC(NC4CCSC4)CC3)c2)s1` (configuration not stated), 0.276%.
With `CCOc1ccccc1-c1cc2c(cc1C(N)=O)OCO2`, the cytotoxicity at 10 µM was 5.05%.
As to `CCCc1nc(C(=O)N2CCN(C(=O)OC)CC2)cs1`, the cytotoxicity at 10 µM is -9.85%.
With `CC(C)N1CCC(Cc2cc(-c3ccccc3C(=O)O)ncn2)CC1` the figure was -5.28%.
For the compound `CCOc1ncccc1NC(=O)N1CCN(Cc2ccncc2)CC1`, the cytotoxicity at 10 µM is -2.54%.
The value for `CC1CN(C)CCN1CC(=O)NCCOc1ccc2c(c1)OCO2` (configuration not stated) was -6.66%; that for `Cc1cc(C)n(CC2CN(CC(=O)NCc3cccs3)CCO2)n1` (configuration not stated) was -9.89%; that for `CCS(=O)(=O)N(C)CCCNCc1c(C)nn(C)c1N(C)C` was -8.72%.
With `COc1ccc(C)cc1C(C)NC(=O)CCn1cncn1` (configuration not stated) the figure was -7.82%.
For `O=C(CN1CCCC1c1cccs1)N1CCc2sccc2C1` (configuration not stated), the cytotoxicity at 10 µM was -17%.
Turning to `COc1ccc(CNC(=O)Nc2cccnc2N2CCCC2)cc1`, the cytotoxicity at 10 µM was -21.5%.
The value for `COc1cc(C)nc(N2CCN(C(=O)c3cc(C)no3)CC2)n1` was -30.4%.
The value for `Cc1cc(C)n(CC2CN(CCOc3cccc(F)c3)CCO2)n1` (configuration not stated) was -7.44%.
Take `CN(CC(=O)N1CCN(c2ccccc2F)CC1)c1cnccn1`: the cytotoxicity at 10 µM was -0.341%.
Consider `Cc1nn(C)c(Cl)c1C1CCCN1C(=O)c1cc(Cl)c[nH]1` (configuration not stated), for which the cytotoxicity at 10 µM was -6.83%.
The value for `CC(=O)Nc1ccc(Oc2cc(C)nc(C3CCNCC3)c2)cc1` was 2.69%.
`Cc1cccc(CN2C(=O)CCC23CCN(C(=O)N2CCCC2)CC3)n1`: the cytotoxicity at 10 µM came out at 4.56%.
With `O=C(c1ccc[nH]1)N1CCn2cc(CN3CCCC3)nc2C1` the figure was 3.09%; with `c1cnc(N2CC3(CCN(CC4CCOC4)CC3)c3ccccc32)nc1` (configuration not stated), -6.78%.
The value for `CN(C)CC(=O)N1CCC2(CC1)Cc1ccccc1CN(C)C2=O` was -2.96%; that for `Fc1cccc(CN2C[C@@H]3CN(Cc4ccccn4)C[C@@H]3C2)c1` was -1.07%.
For the compound `N#Cc1cccc(C(=O)N2CCc3c(COCC4CC4)cncc3C2)c1`, the cytotoxicity at 10 µM is 8.25%.
With `COc1ccc(CN2CCC3(CC2)CC(CC(=O)NC(C)C)CO3)cc1` (configuration not stated) the figure was -1.27%.
With `c1coc(CN2CCC3(CCOCC3COCC3CC3)CC2)c1` (configuration not stated) the figure was 2.79%.
Take `Cc1occc1C(=O)N1CCO[C@H]2[C@H](Oc3cccnc3)CC[C@@H]21`: the cytotoxicity at 10 µM is -93.4%.
With `O=S(=O)(c1cccnc1)N1C[C@H]2CC[C@@H](C1)N(Cc1ccccc1)C2` the figure was -5.79%; with `CN(C)c1nc2cn(C3CCSCC3)c(=O)c-2c[nH]1`, 8.56%.
